Screening results: PubChem, several laboratories
L major viab: Leishmania major promastigote growth inhibition | Leishmania major promastigotes, resazurin fluorescence viability | 200,000 tested, 9% active | inhibition, % at 10 µM; in the data active = inhibition above about 50%;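 note: promastigotes grown with compound for 44 hours at 28 °C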
CHOP UPR activ: activators of apoptotic arm of unfolded protein response (CHOP). CHO-CHOP luciferase reporter, UPR activation, luminescence; percent of tunicamycin response over DMSO baseline. activation, % at 10 µM. 330,000 tested, 0.34% active. AID 449763;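 active = at 10 µM dose, activation of 40% or more, normalized to positive control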
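assay system = CHO CHOP reporter cells | amount = 500 CHO-CHOP cells per well | buffer or medium = F12 with 10% FBS | incubation = 16-18 h cell attachment, then 6 h compound exposure, 37 °C | detection = luminescence read with Steady-Glo | read-out = percent activation relative to tunicamycin control | controls = tunicamycin high control, DMSO low control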
T cruzi inh: T. cruzi replication inhibition | T. cruzi beta-gal in NIH3T3, luminescence, 90 h | inhibition, % (concentration not given with the values) | 300,000 tested, 1.4% active;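 active = mean inhibition across valid replicates above about 55%, limit read from the data; inconclusive = mean below that limit but half or more replicates reach it; inactive = mean below it, under half of replicates reach it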;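 note: signal also drops with host cell toxicity which is not excluded here; higher percent means less beta-gal luminescence so fewer parasites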
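System: Mouse NIH/3T3 fibroblasts infected with β-gal-expressing T. cruzi Tulahuen C4 | Quantity: NIH/3T3 cells, 5,000 per well | Reagent: 5000 reporter trypomastigotes per well | Dosing: Compound pinned at 50 nL/well, DMSO | Schedule: 3 h host attachment, then at least 90 h co-culture | Detection: GalScreen luminescence, 60 min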
Dynein transport: blocks dynein driven cargo transport along microtubules. z-score, hits read low. 220,000 tested, 0.47% active. 3617.4 mouse cells, GR-EGFP nuclear translocation imaging; test concentration mostly 20 µM; stimulated with dexamethasone, 1 µM; active compounds read low;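 active = plate z-score of nuclear minus cytoplasmic receptor signal below a set negative limit, without overly bright fluorescence or cell loss, cut at about -3.5 in these data, passing the limit was not always enough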;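 note: z-score of nuclear minus cytoplasmic ring GR-EGFP intensity difference per well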
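Buffer or medium: tet-free, stripped-serum medium; Also added: dexamethasone, 1.0 µM final; Technique: high-content fluorescence imaging after fixation; Times: 48 h induction, 1 h compound, 30 min dex at 37 °C; Read-out: per-cell GR-EGFP intensity, nucleus versus surrounding cytoplasmic ring, well-averaged.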
CHOP inh: CHOP inhibition in unfolded protein response. 220,000 tested, 3.8% active. inhibition, % at 10 µM. CHO-K1 CHOP-promoter luciferase, tunicamycin-induced, 15-18 h;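 active = compounds that reduced the stress-induced luciferase reporter signal by more than about 70% of percent inhibition, limit read from the data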
XBP1 UPR activ: adaptive UPR (XBP1) activation; CHO-XBP1 luciferase reporter, IRE1-XBP1 UPR activation, luminescence; percent of tunicamycin response, DMSO as zero; activation, % at 20 µM; 330,000 tested, 0.33% active; AID 463104;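 active = versus positive control, 20 µM dose yields 30% or more activation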
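Material: CHO cell line with stable XBP1 luciferase reporter; buffer or medium: F12 medium containing 10% fetal bovine serum; compound: single point, 20 µM final compound, 1% DMSO; incubation: 6 h treatment, 37 °C; measured by: glow luminescence from Steady-Glo reagent; evaluation: activation, % of tunicamycin; control set: tunicamycin high, DMSO low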
Lmaj promast 1uM: blocks Leishmania major promastigote growth at 1 uM, repeat screen | 1,100 tested, 13% active | L. major promastigote growth, resazurin fluorescence, 48 h | inhibition, % at 1 µM | AID 1258 | shares compounds with L major viab;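 active = inhibition above about 50% in both repeat tests, limit read from the data; inconclusive = one repeat under the set limit, the other over it; inactive = both repeats under the set limit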
Dynein inh conf: dynein cargo transport inhibition, confirmation | shares compounds with Dynein transport | 3617.4 GR-EGFP nuclear translocation imaging, dexamethasone-induced | calls only at 20 µM | 1,000 tested, 69% active | AID 463116;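 active = inhibition of receptor movement into the nucleus at or above a set limit in both runs, with normal cell brightness and cell count; inconclusive = limit reached in only one run, brightness and count normal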;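 note: dexamethasone at 1 µM final in well for 30 min; nuclear minus cytoplasmic GR-EGFP mean intensity difference in channel 2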
CHOP UPR conf: confirmation of apoptotic unfolded protein response (CHOP) activators; shares compounds with CHOP UPR activ; CHO-CHOP cells, CHOP-luciferase reporter luminescence; percent of tunicamycin response, DMSO as zero; activation, % at 10 µM; 1,000 tested, 64% active; AID 463112; in the data active = activation above about 33%
UPR XBP1 confirm: adaptive UPR (XBP1) activation, confirmed; shares compounds with XBP1 UPR activ; CHO-XBP1 IRE1-XBP1 luciferase reporter, luminescence; activation, % at 20 µM; 1,000 tested, 63% active; AID 485299;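 active = reporter signal at least 30% of the positive control's activation in two or more of four replicate wells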
Large screens that a line does not name were inactive (follow-up assays come after a bar, where shown). Only a selection was taken, and hits are over-represented in it overall.

COc1ccc(S(=O)(=O)N2CCCOC2CNC(=O)C(=O)NCc2ccccc2F)cc1C (stereo unspecified)	none (no result: L major viab, Dynein transport, CHOP inh)
O=C(Oc1ccccc1C(=O)Nc1ccccc1)c1ccccc1Br	none (no result: CHOP UPR activ, XBP1 UPR activ)
CC(C)c1ccc(/C=C/C(=O)n2nnc3ccccc32)cc1	CHOP UPR activ 68.7, Dynein transport -4.53 | Dynein inh conf active | CHOP UPR conf inactive
Cc1ccc(SCc2cc(=O)[nH]c(Nc3nc(C)c4cccc(C)c4n3)n2)cc1	none
COc1ccccc1-c1nnc(Sc2nc([N+](=O)[O-])nn2C)o1	L major viab 97, T cruzi inh 58, Dynein transport -4.1 | Dynein inh conf active
CCCn1nc([N+](=O)[O-])c(C(C#N)c2nc3ccccc3s2)c(Cl)c1=O (stereo unspecified)	Dynein transport -5.1 | Dynein inh conf active
Cn1cc([N+](=O)[O-])c(C(=O)Nc2nc(-c3ccc(Cl)cc3)cs2)n1	Dynein transport -3.9 | Dynein inh conf active
O=C(CCN1Cc2ccccc2C1)c1ccc2c(c1)OCCO2	L major viab 83, Dynein transport -3.6 | Dynein inh conf inconclusive
Cc1ccc2nc(Cl)c3nnnn3c2c1	L major viab 100, CHOP UPR activ 139, Dynein transport -5.2, CHOP inh 105 | Lmaj promast 1uM 93 | Dynein inh conf active | CHOP UPR conf inactive
CCCN(C(=O)C1CCN(S(=O)(=O)c2ccc(OC)c(OC)c2)CC1)C1CCS(=O)(=O)C1 (stereo unspecified)	none (no result: L major viab, Dynein transport, CHOP inh)
Cc1ccc(C)c(N2CCN(C(=S)Nc3ccc4nc(N5CCOCC5)cc(C)c4c3)CC2)c1	none
CCn1c(=O)c2c(n3c(=S)[nH]nc13)-c1ccccc1CC21CCCCC1	none
Cc1ccc(NC(=O)C(NS(=O)(=O)c2cccc3nsnc23)C(C)C)nc1 (stereo unspecified)	none
CC1(C)CC(=O)C2=C(C1)OC(N)=C(C#N)C2C#Cc1ccccc1 (stereo unspecified)	Dynein transport -5.4 | Dynein inh conf active
Cc1cc(C)n(CCNC(=O)c2ccc3c(c2)OCO3)n1	none (no result: L major viab, Dynein transport, CHOP inh)
CCS(=O)(=O)N1CCC(C(=O)Nc2ccc3c(c2)CCC3)CC1	none (no result: L major viab, Dynein transport, CHOP inh)
COc1ccc(-c2cc(C(F)(F)F)n3nc(C(=O)Nc4cc(C)on4)cc3n2)cc1OC	none (no result: T cruzi inh)
O=C(/C=C/c1ccncc1)c1ccc2c(c1)OCCO2	L major viab 100, Dynein transport -5.4 | Dynein inh conf active
CCOC(=O)c1c(CSC(=N)N)n(-c2ccc(C)cc2)c2cc(Br)c(OC(C)=O)cc12	L major viab 53, CHOP UPR activ 56 | Lmaj promast 1uM inactive | CHOP UPR conf 73
CC1=Nc2ccccc2/C1=C/c1nc(-c2ccc(C)s2)oc1O	none | Dynein inh conf inconclusive
O=c1[nH]c2ccccc2nc1NCCN1CCOCC1	none
COc1ccc(Cc2nc(-c3ccc(Cl)cc3)no2)cc1	none
O=C(Nc1ccccc1)/C(=C/c1ccc2c(c1)OCO2)NC(=O)c1ccco1	none
O=C(CN1CCCc2ccccc21)NC(=O)NC1CCCCC1	none | Dynein inh conf inactive
Fc1cccc(CN2CCN(Cc3nc(-c4cnccn4)no3)CC2)c1	none
O=C(COC(=O)c1ccc2c(c1)OCO2)Nc1ccccc1OC(F)F	none (no result: L major viab, T cruzi inh, Dynein transport, CHOP inh)
COc1ccc(-n2ncc3c2CC(C)(C)CC3NC(=O)c2cn[nH]c2)cc1 (stereo unspecified)	none (no result: L major viab, Dynein transport, CHOP inh)
Cc1ccc(O)c(NC(=O)c2cc([N+](=O)[O-])ccc2Cl)c1	Dynein transport -3.7 | Dynein inh conf active
CC1CCc2cc(F)ccc2N1C(=O)CCl (stereo unspecified)	L major viab 75, Dynein transport -5.4, CHOP inh 92 (no result: CHOP UPR activ, T cruzi inh, XBP1 UPR activ) | Dynein inh conf active
CC(CC(=O)N1CCc2ccccc21)n1cccn1 (stereo unspecified)	none (no result: L major viab, Dynein transport, CHOP inh)
O=c1c2ccccc2[nH]c(=S)n1CCCN1CCN(c2ccccc2F)CC1	none (no result: L major viab, Dynein transport, CHOP inh)
CCOC(=O)c1ccc(N=c2sc(C(=O)OC)cc(=O)n2Cc2ccco2)cc1	L major viab 100, CHOP UPR activ 41, Dynein transport -6.3 | Lmaj promast 1uM inactive | Dynein inh conf active | CHOP UPR conf inactive
C=CCSC(=C(C#N)C#N)c1cc2c([nH]1)CCCC2	L major viab 100, CHOP UPR activ 43, Dynein transport -4 | Lmaj promast 1uM inactive | Dynein inh conf active | CHOP UPR conf 55
CCOc1ccc(CN(C)C(=O)CN2C(=O)NC(c3ccccc3)(c3ccccc3)C2=O)cc1	none (no result: L major viab, T cruzi inh, Dynein transport, CHOP inh)
COCCn1c(CN2CCN(C(=O)c3ccco3)CC2)nc2c1c(=O)n(C)c(=O)n2C	none (no result: L major viab, Dynein transport, CHOP inh)
Cc1cc(C)cc(NC(=O)CN(C)CC(=O)N(CC(C)C)c2c(N)n(CC(C)C)c(=O)[nH]c2=O)c1	none (no result: L major viab, T cruzi inh, Dynein transport, CHOP inh)
Cc1ccc(C(=O)C(C(=O)/C=C/c2ccccc2)=C2SCCCS2)cc1	L major viab 100, CHOP UPR activ 75, T cruzi inh 59, Dynein transport -4.5, XBP1 UPR activ 30 | Lmaj promast 1uM inactive | CHOP UPR conf 96 | UPR XBP1 confirm 39
COc1ccc(NC(=O)NCCCN2CCc3ccccc3C2)cc1	none
O=C(NNc1cccc(Cl)n1)c1cccnc1Cl	none
Cc1cnc(NC(=O)c2nn(C)cc2[N+](=O)[O-])s1	Dynein transport -3.6 | Dynein inh conf active
Cc1c(NC(=O)CSc2ccc3ccccc3n2)c(=O)n(-c2ccccc2)n1C	none (no result: L major viab, T cruzi inh, Dynein transport, CHOP inh)
O=c1c(Cl)c(NCCCO)cnn1-c1nc2ccccc2[nH]1	Dynein transport -4.2 | Dynein inh conf active
CCN(CC)S(=O)(=O)c1ccc(C(=O)OCC(=O)Nc2sc3c(c2C#N)CCCCC3)cc1	none
O=[N+]([O-])c1cc(-c2nnc(C34CC5CC(CC(C5)C3)C4)o2)cc([N+](=O)[O-])c1	L major viab 100, CHOP UPR activ 137, T cruzi inh 57 | Lmaj promast 1uM 96 | CHOP UPR conf inactive
COCc1cc(S(=O)c2ccc(Cl)cc2)nc(C)n1 (stereo unspecified)	L major viab 99, T cruzi inh 61, Dynein transport -4.5 (no result: CHOP UPR activ, XBP1 UPR activ) | Dynein inh conf active
CC(c1ccccc1)C1C(C#N)=C(N)OC2=C1C(=O)CC(C)(C)C2 (stereo unspecified)	none
